Experimental data from publication PMC3731570 (Cell Research, 2013).

Key:
[1] = test system: reconstructed ABA signaling pathway (PYR1+HAB1+SnRK2.6+ABF2), RD29b-luciferase reporter; test: Protoplast transactivation assay; format: cell-based, Arabidopsis thaliana; details: snrk2.2/2.3/2.6 protoplasts transfected with PYR1, HAB1, SnRK2.6, ABF2; 5 μM AM1
Method in brief: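 Protoplasts came from 4-week-old pRD29b-LUC plants (snrk2.2/2.3/2.6 background) grown on soil pellets under 8-h light/16-h dark. They were transfected with PYR1, HAB1, SnRK2.6 and ABF2, or the same set without PYR1. Cells were treated with 5 µM test compound; DMSO control. RD29b-driven luciferase was measured.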

[2] = test system: Arabidopsis seeds (Col-0 and pyr1;pyl1;pyl4); test: Seed germination assay; format: in vivo, Arabidopsis thaliana; details: 1 μM
Method in brief: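 Col-0 and pyr1;pyl1;pyl4 seeds were stratified 4 days, then sown on half-strength MS (1% sucrose) containing 1 µM test compound or (+)-ABA; DMSO control. Plates were kept at 22 °C under long day, 15 seeds per plate and 4 plates per chemical. Germination was defined as expanded green cotyledons and counted 4 days after triple-mutant germination; mean ± SD.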

[3] = test system: Col-0 plants rosette leaves; test: Water loss; format: in vivo, Arabidopsis thaliana; details: one-month-old Col-0 plants, 50 μM spray, compared with DMSO
Method in brief: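 Well-watered 4-week-old Col-0 plants on soil (8-h light/16-h dark) were sprayed with 50 µM test compound plus 0.02% Tween-20; DMSO control. Plants were returned to the chamber for 3 h. Equal-sized rosette leaves were then detached and weighed in air every 5 min for the first hour and every 10 min for the second. Loss is expressed as % of initial fresh weight; n = 4, standard error.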

[4] = test system: HAB1 PP2C with PYR/PYL receptors; test: HAB1 phosphatase activity assay; format: biochemical, Arabidopsis thaliana; details: 10 μM; PYR1 and PYL1-10
[5] = Stability measurement under UV light; format: physicochemical; details: water exposed to UV light (8 W)
Method in brief: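 Test compound and ABA, each 100 µM in pure water, were exposed in aliquots to an 8 W UV lamp in a safety hood. Aliquots were withdrawn at set time points for LC-MS. Amounts were quantified from peak areas, and half-life was calculated from peak disappearance.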

[6] = test system: Arabidopsis seedlings transcriptome; test: RNA-seq transcriptome profiling of seedlings; format: in vivo, Arabidopsis thaliana; details: 50 μM, FDR < 0.05
Method in brief: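 Ten-day-old Col-0 seedlings on half-strength MS were exposed for 6 h to 50 µM test compound or (+)-ABA, or 0.05% DMSO. Duplicate biological replicates were sequenced on Illumina HiSeq2000 (10 M reads/sample, mean length >49 bp). Fold-change versus DMSO was log2-transformed; Spearman correlations were computed between samples. Differential genes were called by SAM analysis.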

[7] = test system: ABA-induced stress-related genes; test: Quantitative RT-PCR of ABA-induced genes in seedlings; format: in vivo, Arabidopsis thaliana; details: 50 μM, 6 h

CC1=CC(=O)CC(C)(C)[C@@]1(O)/C=C/C(C)=C\C(=O)O [ABA, Abscisic acid]
activation of RD29b-luciferase reporter [1]: efficiently activate
inhibition of seed germination ([2]; pyr1/pyl1/pyl4 triple mutant): completely abolished
inhibition of seed germination ([2]; wild-type Col-0 seeds): inhibit germination
water loss of rosette leaves [3]: decreased
receptor-mediated inhibition of HAB1 PP2C activity [4]: inhibited by all receptor subtypes tested
half-life at 100 μM [5]: 24 min
number of genes induced (up- or down-regulated) vs DMSO [6]: 4 529 genes
activation of six ABA-inducible genes ([7]; pyr1/pyl1/pyl4 triple mutant plants): much reduced, but remained inducible
activation of six ABA-inducible genes ([7]; wild-type plants): dramatically activated
